Converted amounts (≈) assume the structure as drawn.
Columns and labels:
Type in all cases: functional
[1] = system: Staphylococcus aureus; experiment: Antibacterial activity against methicillin-resistant Staphylococcus aureus after 16 hrs by NCCLS agar dilution method
In short: (§1)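 Agar dilution MIC. Stocks were 320 μg/mL in 50% aqueous DMSO, 2-fold serially diluted in sterile water, then diluted 10-fold into Mueller–Hinton agar to give 16–0.03125 μg/mL final. Organisms were grown in MH broth at 35 °C for 8 h and adjusted to 0.5 McFarland. They were spotted onto drug-containing plates with a multipoint inoculator and incubated at 35 °C for 16 h. Linezolid was the positive control.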

[2] = system: Staphylococcus epidermidis; experiment: Antibacterial activity against methicillin-sensitive Staphylococcus epidermidis after 16 hrs by NCCLS agar dilution method; in short: as §1
[3] = system: Enterococcus faecalis; experiment: Antibacterial activity against Enterococcus faecalis after 16 hrs by NCCLS agar dilution method
In short: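 Agar dilution MIC per NCCLS, 6 E. faecalis strains. Stock was 320 μg/mL in 50% water/DMSO, serially 2-fold diluted in sterile water, then 10-fold into Mueller–Hinton agar to give 16–0.03125 μg/mL final. Inocula came from MH broth cultures grown 8 h at 35 °C, adjusted to 0.5 McFarland and spotted by multipoint inoculator. Plates were read after 16 h at 35 °C.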

[4] = system: Staphylococcus aureus; experiment: Antibacterial activity against methicillin-sensitive Staphylococcus aureus after 16 hrs by NCCLS agar dilution method; in short: as §1
[5] = system: Staphylococcus epidermidis; experiment: Antibacterial activity against methicillin-resistant Staphylococcus epidermidis after 16 hrs by NCCLS agar dilution method; in short: as §1
[6] = system: Streptococcus pneumoniae; experiment: Antibacterial activity against penicillin-resistant Streptococcus pneumoniae after 16 hrs by NCCLS agar dilution method; in short: as §1

Compound	MIC [1] [µg/mL]	MIC [2] [µg/mL]	MIC [3] [µg/mL]	MIC [4] [µg/mL]	MIC [5] [µg/mL]	MIC [6] [µg/mL]
O=C1O[C@@H](CO)CN1c1ccc(-c2ccc3c(c2)OC[C@H]2[C@H](CO)OC(=O)N32)cn1	0.5 (≈ 1.21 µM)	0.5 (≈ 1.21 µM)	0.5 (≈ 1.21 µM)	0.5 (≈ 1.21 µM)	0.5 (≈ 1.21 µM)	0.5 (≈ 1.21 µM)
CC(=O)N1CCN(c2ccc(-c3ccc4c(c3)OC[C@H]3[C@H](CO)OC(=O)N43)cn2)C1=O	4 (≈ 9.42 µM)	4 (≈ 9.42 µM)	4 (≈ 9.42 µM)	8 (≈ 18.8 µM)	8 (≈ 18.8 µM)	8 (≈ 18.8 µM)
CN1CCC[C@H]2CN(c3ccc(-c4ccc5c(c4)OC[C@H]4[C@H](CO)OC(=O)N54)cn3)C[C@H]21	8 (≈ 18.3 µM)	4 (≈ 9.16 µM)	> 32	8 (≈ 18.3 µM)	8 (≈ 18.3 µM)	> 32
O=C1O[C@@H](CO)[C@@H]2COc3cc(-c4ccc(Cn5cnnn5)nc4)ccc3N12	2 (≈ 5.26 µM)	1 (≈ 2.63 µM)	4 (≈ 10.5 µM)	2 (≈ 5.26 µM)	1 (≈ 2.63 µM)	4 (≈ 10.5 µM)
O=C1O[C@@H](CO)[C@@H]2COc3cc(-c4ccc(C(F)(F)F)nc4)ccc3N12	–	> 16	> 16	> 16	–	> 16
CC(=O)c1ccc(-c2ccc3c(c2)OC[C@H]2[C@H](CO)OC(=O)N32)cn1	2 (≈ 5.88 µM)	4 (≈ 11.8 µM)	2 (≈ 5.88 µM)	2 (≈ 5.88 µM)	4 (≈ 11.8 µM)	8 (≈ 23.5 µM)
CN1CCC(Oc2ccc(-c3ccc4c(c3)OC[C@H]3[C@H](CO)OC(=O)N43)cn2)CC1	4 (≈ 9.72 µM)	4 (≈ 9.72 µM)	> 32	4 (≈ 9.72 µM)	8 (≈ 19.4 µM)	16 (≈ 38.9 µM)
N#Cc1ccc(-c2ccc3c(c2)OC[C@H]2[C@H](CN)OC(=O)N32)cn1	–	> 16	> 16	> 16	–	> 16
O=C1O[C@@H](CO)[C@@H]2COc3cc(-c4ccc(N5C[C@@H]6CCCN[C@@H]6C5)nc4)ccc3N12	8 (≈ 18.9 µM)	4 (≈ 9.47 µM)	16 (≈ 37.9 µM)	4 (≈ 9.47 µM)	4 (≈ 9.47 µM)	8 (≈ 18.9 µM)
CC(C)N1CC(c2ccc(-c3ccc4c(c3)OC[C@H]3[C@H](CO)OC(=O)N43)cn2)OC1=O (stereo not given in full)	1 (≈ 2.35 µM)	1 (≈ 2.35 µM)	1 (≈ 2.35 µM)	1 (≈ 2.35 µM)	2 (≈ 4.7 µM)	2 (≈ 4.7 µM)
CN1CCN(c2ccc(-c3ccc4c(c3)OC[C@H]3[C@H](CO)OC(=O)N43)cn2)CC1	4 (≈ 10.1 µM)	2 (≈ 5.04 µM)	2 (≈ 5.04 µM)	2 (≈ 5.04 µM)	4 (≈ 10.1 µM)	4 (≈ 10.1 µM)
CC(C)N1CCN(c2ccc(-c3ccc4c(c3)OC[C@H]3[C@H](CO)OC(=O)N43)cn2)C(=O)C1	2 (≈ 4.56 µM)	2 (≈ 4.56 µM)	16 (≈ 36.5 µM)	2 (≈ 4.56 µM)	2 (≈ 4.56 µM)	4 (≈ 9.12 µM)
CN1CC(c2ccc(-c3ccc4c(c3)OC[C@H]3[C@H](CO)OC(=O)N43)cn2)OC1=O (stereo not given in full)	0.5 (≈ 1.26 µM)	0.25 (≈ 0.629 µM)	1 (≈ 2.52 µM)	0.5 (≈ 1.26 µM)	0.5 (≈ 1.26 µM)	1 (≈ 2.52 µM)
O=C1COCCN1c1ccc(-c2ccc3c(c2)OC[C@H]2[C@H](CO)OC(=O)N32)cn1	1 (≈ 2.52 µM)	2 (≈ 5.03 µM)	2 (≈ 5.03 µM)	2 (≈ 5.03 µM)	2 (≈ 5.03 µM)	2 (≈ 5.03 µM)
CN1CCN(c2ccc(-c3ccc4c(c3)OC[C@H]3[C@H](CO)OC(=O)N43)cn2)C1=O	2 (≈ 5.05 µM)	2 (≈ 5.05 µM)	8 (≈ 20.2 µM)	2 (≈ 5.05 µM)	4 (≈ 10.1 µM)	4 (≈ 10.1 µM)
NCc1ccc(-c2ccc3c(c2)OC[C@H]2[C@H](CO)OC(=O)N32)cn1	2 (≈ 6.11 µM)	1 (≈ 3.05 µM)	4 (≈ 12.2 µM)	2 (≈ 6.11 µM)	0.5 (≈ 1.53 µM)	4 (≈ 12.2 µM)

Compound	MIC [1] [µg/mL]	MIC [2] [µg/mL]	MIC [3] [µg/mL]	MIC [4] [µg/mL]	MIC [5] [µg/mL]	MIC [6] [µg/mL]
Cc1cc(C#N)ncc1-c1ccc2c(c1)OC[C@H]1[C@H](CO)OC(=O)N21	0.25 (≈ 0.741 µM)	0.25 (≈ 0.741 µM)	4 (≈ 11.9 µM)	0.25 (≈ 0.741 µM)	0.25 (≈ 0.741 µM)	1 (≈ 2.96 µM)
O=C1O[C@@H](CO)[C@@H]2COc3cc(-c4ccc(C(O)C5CC5)nc4)ccc3N12 (stereo not given in full)	1 (≈ 2.71 µM)	0.5 (≈ 1.36 µM)	2 (≈ 5.43 µM)	1 (≈ 2.71 µM)	1 (≈ 2.71 µM)	1 (≈ 2.71 µM)
Cn1nnc(-c2ccc(-c3ccc4c(c3)OC[C@H]3[C@H](CO)OC(=O)N43)cn2)n1	1 (≈ 2.63 µM)	1 (≈ 2.63 µM)	4 (≈ 10.5 µM)	1 (≈ 2.63 µM)	1 (≈ 2.63 µM)	1 (≈ 2.63 µM)
O=C1O[C@@H](CO)[C@@H]2COc3cc(-c4ccc(N5CCC(O)CC5)nc4)ccc3N12	2 (≈ 5.03 µM)	4 (≈ 10.1 µM)	> 32	2 (≈ 5.03 µM)	2 (≈ 5.03 µM)	2 (≈ 5.03 µM)
Cc1cc(N2CCOC2=O)ncc1-c1ccc2c(c1)OC[C@H]1[C@H](CO)OC(=O)N21	0.5 (≈ 1.26 µM)	0.5 (≈ 1.26 µM)	4 (≈ 10.1 µM)	0.5 (≈ 1.26 µM)	1 (≈ 2.52 µM)	2 (≈ 5.03 µM)
CCN1CCN(c2ccc(-c3ccc4c(c3)OC[C@H]3[C@H](CO)OC(=O)N43)cn2)CC1	4 (≈ 9.74 µM)	2 (≈ 4.87 µM)	4 (≈ 9.74 µM)	4 (≈ 9.74 µM)	4 (≈ 9.74 µM)	8 (≈ 19.5 µM)
CN1CCN(c2ccc(-c3ccc4c(c3)OC[C@H]3[C@H](CO)OC(=O)N43)cn2)C(=O)C1	2 (≈ 4.87 µM)	2 (≈ 4.87 µM)	16 (≈ 39 µM)	2 (≈ 4.87 µM)	2 (≈ 4.87 µM)	4 (≈ 9.75 µM)
C[C@@H](O)C(O)c1ccc(-c2ccc3c(c2)OC[C@H]2[C@H](CO)OC(=O)N32)cn1 (stereo not given in full)	2 (≈ 5.37 µM)	1 (≈ 2.69 µM)	4 (≈ 10.7 µM)	2 (≈ 5.37 µM)	1 (≈ 2.69 µM)	2 (≈ 5.37 µM)
CC(O)c1ccc(-c2ccc3c(c2)OC[C@H]2[C@H](CO)OC(=O)N32)cn1 (stereo not given in full)	1 (≈ 2.92 µM)	1 (≈ 2.92 µM)	2 (≈ 5.84 µM)	1 (≈ 2.92 µM)	1 (≈ 2.92 µM)	2 (≈ 5.84 µM)
CCO/N=C(\C)c1ccc(-c2ccc3c(c2)OC[C@H]2[C@H](CO)OC(=O)N32)cn1	–	> 32	> 32	> 32	–	> 32
NC1(c2ccc(-c3ccc4c(c3)OC[C@H]3[C@H](CO)OC(=O)N43)cn2)CC1	1 (≈ 2.83 µM)	1 (≈ 2.83 µM)	2 (≈ 5.66 µM)	2 (≈ 5.66 µM)	1 (≈ 2.83 µM)	1 (≈ 2.83 µM)
O=C1O[C@H](CO)CN1c1ccc(-c2ccc3c(c2)OC[C@H]2[C@H](CO)OC(=O)N32)cn1	0.5 (≈ 1.21 µM)	0.5 (≈ 1.21 µM)	0.5 (≈ 1.21 µM)	0.5 (≈ 1.21 µM)	0.5 (≈ 1.21 µM)	0.5 (≈ 1.21 µM)
O=C1O[C@@H](CO)[C@@H]2COc3cc(-c4ccc(C5(O)CCCC5)nc4)ccc3N12	1 (≈ 2.61 µM)	1 (≈ 2.61 µM)	2 (≈ 5.23 µM)	2 (≈ 5.23 µM)	1 (≈ 2.61 µM)	2 (≈ 5.23 µM)
NCC1CN(c2ccc(-c3ccc4c(c3)OC[C@H]3[C@H](CO)OC(=O)N43)cn2)C(=O)O1 (stereo not given in full)	1 (≈ 2.42 µM)	0.5 (≈ 1.21 µM)	1 (≈ 2.42 µM)	1 (≈ 2.42 µM)	2 (≈ 4.85 µM)	2 (≈ 4.85 µM)
CC(C)N1CCN(c2ccc(-c3ccc4c(c3)OC[C@H]3[C@H](CO)OC(=O)N43)cn2)C1=O	2 (≈ 4.71 µM)	2 (≈ 4.71 µM)	8 (≈ 18.8 µM)	4 (≈ 9.42 µM)	4 (≈ 9.42 µM)	4 (≈ 9.42 µM)
